Source: PubChem BioAssay (several laboratories)
aSyn 5UTR inh = MLPCN primary screen, SNCA 5' untranslated region | alpha-synuclein 5'UTR reporter, inhibitor activity | inhibition, % (tested at 7.5 µM) | hit rate 0.82% among 300,000 | AID 1813, 2009; in the data active means inhibition above about 60%;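 further: H4 neuroglioblastoma cells stably carrying SNCA 5'UTR luciferase fusion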
VIM-2 inhibitor = VIM-2 metallo-beta-lactamase inhibitors, primary screen, biochemical, epi-absorbance readout, Pseudomonas aeruginosa enzyme. purified VIM-2, nitrocefin hydrolysis, epi-absorbance fluorescence. inhibition, % at 5.6 µM. hit rate 0.89% among 290,000. AID 1527, 2009;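 active means inhibition above the mean of all tested compounds plus 3 SD, cutoff set per screening run, cut at about 7.5% in these data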;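 further: red hydrolysis product quenches plate fluorescence so inhibitors raise well fluorescence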
697 NFkB inh = inhibitors of PMA/ionomycin-induced NF-kB reporter, 697 cells, primary screen, B-cell NF-kB inhibitor project, cell-based, luminescence, uHTS; 697 B-cell NF-kB luciferase reporter, 16 h; inhibition, % at 4 µM; hit rate 0.33% among 330,000; AID 435022, 2010; in the data active means inhibition above about 35%
IMP-1 inh = IMP-1 metallo-beta-lactamase inhibitors, primary screen, biochemical, epi-absorbance readout, Pseudomonas aeruginosa enzyme | metallo-beta-lactamase IMP-1 (Pseudomonas aeruginosa) | purified IMP-1, nitrocefin hydrolysis, epi-absorbance fluorescence | inhibition, % at 5.6 µM | hit rate 0.45% among 290,000;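 active means inhibition above the mean plus 3 SD of all compounds in the same screening run, cut at about 4.5% in these data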
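System: purified recombinant IMP-1 beta-lactamase. Medium: Zinc- and detergent-supplemented HEPES buffer, pH 7.1. Compound: one 5.6 µM dose […]. Schedule: 15 min preincubation plus 25 min reaction at 25 °C. Technique: Epi-absorbance fluorescence, 480 nm excitation, 530 nm emission.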
Mdm2-MdmX inh = inhibitors of human Mdm2-MdmX association, primary screen, cell-based, luminescence, split luciferase, SaOS-2, uHTS; Protein Mdm4 (Homo sapiens) + E3 ubiquitin-protein ligase Mdm2 (Homo sapiens), …; SaOS-2 split-luciferase Mdm2/MdmX complementation; inhibition, % at 8 µM; hit rate 3% among 330,000; AID 485346, 2010;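 active means inhibition of at least 50% at 8 µM in the primary screen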
Jurkat NFkB inh = inhibitors of induced NF-kB luciferase reporter, primary screen, TCR NF-kB activation inhibitor project, cell-based, luminescence, uHTS | hit rate 0.53% among 330,000 | inhibition, % at 4 µM | Jurkat, PMA/ionomycin-induced NF-kB luciferase reporter; in the data active means inhibition above about 50%
Hits are given with their value. An excerpt weighted towards active compounds, which were near 4.7% of everything screened.

Results for C[N+](C)(C)c1ccccc1 ?
aSyn 5UTR inh: inactive; VIM-2 inhibitor: inactive; 697 NFkB inh: inactive; IMP-1 inh: inactive; Mdm2-MdmX inh: inactive; Jurkat NFkB inh: inactive

Results for COc1ccc(C(=O)C2(C)N(O)C(C)C(c3cccs3)=[N+]2[O-])cc1 (configuration not stated) ?
aSyn 5UTR inh: inactive; VIM-2 inhibitor: inactive; 697 NFkB inh: inactive; IMP-1 inh: inactive; Mdm2-MdmX inh: inactive; Jurkat NFkB inh: inactive

Results for Cc1cc(OCC(=O)N[C@@H](Cc2ccccc2)C(=O)O)c2c3c(c(=O)oc2c1)CCCC3 ?
aSyn 5UTR inh: inactive; VIM-2 inhibitor: 11.3; 697 NFkB inh: inactive; IMP-1 inh: inactive; Mdm2-MdmX inh: inactive; Jurkat NFkB inh: inactive

How did O=C(c1cc(F)ccc1F)C1CCCN(CCCc2ccccc2)C1 (configuration not stated) do in these assays?
aSyn 5UTR inh: inactive; VIM-2 inhibitor: inactive; 697 NFkB inh: inactive; IMP-1 inh: inactive; Mdm2-MdmX inh: inactive; Jurkat NFkB inh: inactive

Results for CCCCCCC[n+]1ccc(-c2cc[n+](CCCCCCC)cc2)cc1 ?
aSyn 5UTR inh: 91.5; VIM-2 inhibitor: inactive; 697 NFkB inh: inactive; IMP-1 inh: 5.0; Mdm2-MdmX inh: inactive; Jurkat NFkB inh: inactive

Results for NC(=O)c1ccc(C(=O)Nc2ccc([As](=O)(O)O)cc2)cc1 ?
aSyn 5UTR inh: inactive; VIM-2 inhibitor: inactive; 697 NFkB inh: inactive; IMP-1 inh: inactive; Mdm2-MdmX inh: inactive; Jurkat NFkB inh: inactive

What do the screens show for `CCN(CC)CCNC(=O)c1c(O)c2ccccc2n(Cc2ccccc2)c1=O`?
aSyn 5UTR inh: inactive; VIM-2 inhibitor: inactive; 697 NFkB inh: inactive; IMP-1 inh: inactive; Mdm2-MdmX inh: inactive; Jurkat NFkB inh: inactive

How did CCN(CC)CCCNC(=O)c1c(O)c2ccccc2n(Cc2ccccc2)c1=O do in these assays?
aSyn 5UTR inh: inactive; VIM-2 inhibitor: 12.1; 697 NFkB inh: inactive; IMP-1 inh: inactive; Mdm2-MdmX inh: inactive; Jurkat NFkB inh: inactive

How did O=[As](O)(O)c1ccc(N=Nc2ccc(O)cc2)cc1 do in these assays?
aSyn 5UTR inh: inactive; VIM-2 inhibitor: inactive; IMP-1 inh: 5.1

What do the screens show for `COc1ccc(CCNCc2ccsc2)cc1OC`?
aSyn 5UTR inh: inactive; VIM-2 inhibitor: inactive; 697 NFkB inh: inactive; IMP-1 inh: inactive; Mdm2-MdmX inh: inactive; Jurkat NFkB inh: inactive

How did O=C1CN=C(c2ccccc2Cl)c2cc(Br)ccc2N1 do in these assays?
aSyn 5UTR inh: inactive; 697 NFkB inh: inactive; Mdm2-MdmX inh: inactive; Jurkat NFkB inh: inactive

What do the screens show for `CC12CC[C@H]3[C@@H](CCC4(O)C[C@H](O)CCC34/C=N/NC(=O)c3ccc(O)cc3)C1(O)CCC2C1=CC(=O)OC1` (some centres not stated)?
aSyn 5UTR inh: inactive; VIM-2 inhibitor: inactive; 697 NFkB inh: inactive; IMP-1 inh: inactive; Mdm2-MdmX inh: inactive; Jurkat NFkB inh: inactive

Results for N#Cc1c(N2CCNCC2)nc(-c2ccco2)c2c1CCCC2 ?
aSyn 5UTR inh: inactive; VIM-2 inhibitor: 8.9; 697 NFkB inh: inactive; IMP-1 inh: inactive; Mdm2-MdmX inh: inactive; Jurkat NFkB inh: inactive

How did Cc1cc(C=C2C(=O)N(C)C(=S)N(C)C2=O)c(C)n1-c1ccncc1 do in these assays?
aSyn 5UTR inh: inactive; VIM-2 inhibitor: inactive; 697 NFkB inh: inactive; IMP-1 inh: 17.9; Mdm2-MdmX inh: inactive; Jurkat NFkB inh: inactive

How did COC(=O)C(C)Oc1cc(C)cc2oc(=O)c3c(c12)CCCC3 (configuration not stated) do in these assays?
aSyn 5UTR inh: inactive; VIM-2 inhibitor: 9.9; 697 NFkB inh: inactive; IMP-1 inh: inactive; Mdm2-MdmX inh: inactive; Jurkat NFkB inh: inactive

Results for O=P(NCc1ccccc1)(Oc1ccccc1)Oc1ccccc1 ?
aSyn 5UTR inh: inactive; VIM-2 inhibitor: inactive; 697 NFkB inh: inactive; IMP-1 inh: inactive; Mdm2-MdmX inh: inactive; Jurkat NFkB inh: inactive

What do the screens show for `CC12CC[C@H]3[C@@H](CCC4(O)C[C@H](O)CCC34/C=N/NC(=O)c3ccccc3O)C1(O)CCC2C1=CC(=O)OC1` (some centres not stated)?
aSyn 5UTR inh: 76.5; VIM-2 inhibitor: inactive; 697 NFkB inh: inactive; IMP-1 inh: inactive; Mdm2-MdmX inh: inactive; Jurkat NFkB inh: inactive

Results for Cc1cc(OCc2nn[nH]n2)c2c3c(c(=O)oc2c1)CCC3 ?
aSyn 5UTR inh: inactive; VIM-2 inhibitor: 11.8; 697 NFkB inh: inactive; IMP-1 inh: inactive; Mdm2-MdmX inh: inactive; Jurkat NFkB inh: inactive

What do the screens show for `COc1ccc(C(=O)N/N=C/C23CC[C@@H](O)CC2(O)CC[C@@H]2[C@@H]3CCC3(C)C(C4=CC(=O)OC4)CCC23O)cc1` (some centres not stated)?
aSyn 5UTR inh: 88.5; VIM-2 inhibitor: inactive; 697 NFkB inh: inactive; IMP-1 inh: inactive; Mdm2-MdmX inh: inactive; Jurkat NFkB inh: inactive

What do the screens show for `CC(=O)Nc1ccc(OC(=O)N2CCCCC2)cc1`?
aSyn 5UTR inh: 69.5; VIM-2 inhibitor: inactive; 697 NFkB inh: inactive; IMP-1 inh: inactive; Mdm2-MdmX inh: inactive; Jurkat NFkB inh: inactive

What do the screens show for `COC(=O)c1nc(-c2ccc3c(n2)C(=O)C(N)=C(OC)C3=O)c(N)c(-c2ccc(OC)c(OC)c2O)c1C`?
aSyn 5UTR inh: 97.2; VIM-2 inhibitor: inactive; 697 NFkB inh: inactive; IMP-1 inh: inactive; Mdm2-MdmX inh: inactive; Jurkat NFkB inh: inactive

Results for O=C(Nc1cccc(OC(=O)N2CCCCC2)c1)N1CCCCC1 ?
aSyn 5UTR inh: inactive; VIM-2 inhibitor: inactive; 697 NFkB inh: inactive; IMP-1 inh: inactive; Mdm2-MdmX inh: inactive; Jurkat NFkB inh: inactive

Results for CC12CC[C@H]3[C@@H](CCC4(O)C[C@H](O)CCC34/C=N/NC(=O)c3ccccc3F)C1(O)CCC2C1=CC(=O)OC1 (some centres not stated) ?
aSyn 5UTR inh: 63.7; VIM-2 inhibitor: inactive; 697 NFkB inh: inactive; IMP-1 inh: inactive; Mdm2-MdmX inh: inactive; Jurkat NFkB inh: inactive

Results for CCOc1ccc(-n2c(O)c(N=Nc3c(C)n(C)n(-c4ccccc4)c3=O)c(=O)[nH]c2=O)cc1 ?
aSyn 5UTR inh: inactive; VIM-2 inhibitor: inactive; 697 NFkB inh: inactive; IMP-1 inh: inactive; Mdm2-MdmX inh: inactive; Jurkat NFkB inh: inactive

Results for COc1ccc(-n2c(O)c(/C=C/C=Nc3ccccc3)c(=O)[nH]c2=O)cc1 ?
aSyn 5UTR inh: inactive; VIM-2 inhibitor: inactive; 697 NFkB inh: inactive; IMP-1 inh: 9.4; Mdm2-MdmX inh: inactive; Jurkat NFkB inh: inactive

How did COC(=O)C1=C(c2ccc3ccccc3c2)C[C@@H]2CC[C@H]1N2C(=O)NCc1ccc(C(F)(F)F)cc1 do in these assays?
697 NFkB inh: inactive; Mdm2-MdmX inh: inactive; Jurkat NFkB inh: inactive

What do the screens show for `O=[N+]([O-])c1ccc(-[n+]2c(-c3ccccc3)cc(-c3ccccc3)cc2-c2ccccc2)cc1`?
aSyn 5UTR inh: inactive; VIM-2 inhibitor: inactive; 697 NFkB inh: inactive; IMP-1 inh: inactive; Mdm2-MdmX inh: inactive; Jurkat NFkB inh: inactive
